# Data published in ChEMBL document CHEMBL2424657, “Identification of the KDM2/7 histone lysine demethylase subfamily inhibitor and its antiproliferative activity” (J Med Chem, 2013).
# How the values were obtained:
# [1] = biological target: Lysine-specific demethylase 5A (Homo sapiens, UniProt P29375); assay: Inhibition of KDM5A (unknown origin) using H3K4me3 peptide and 2-oxoglutarate as substrate after 1 hr by FDH-coupled assay
# In short: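 Run as the FDH-coupled KDM4C format, with compounds in DMSO and activity relative to a DMSO control. KDM4A was used at 0.37 mg/mL final with H3K9me3 peptide. KDM5A was used at 0.64 mg/mL final with H3K4me3 peptide. Values are means of two experiments.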
# [2] = biological target: T1, Lysine-specific demethylase 7A (Homo sapiens, UniProt Q6ZMT4); assay: Inhibition of KDM7A (unknown origin) using K27me2 peptide as substrate by MALDI assay
# T1 sequence (Q6ZMT4 whole entry): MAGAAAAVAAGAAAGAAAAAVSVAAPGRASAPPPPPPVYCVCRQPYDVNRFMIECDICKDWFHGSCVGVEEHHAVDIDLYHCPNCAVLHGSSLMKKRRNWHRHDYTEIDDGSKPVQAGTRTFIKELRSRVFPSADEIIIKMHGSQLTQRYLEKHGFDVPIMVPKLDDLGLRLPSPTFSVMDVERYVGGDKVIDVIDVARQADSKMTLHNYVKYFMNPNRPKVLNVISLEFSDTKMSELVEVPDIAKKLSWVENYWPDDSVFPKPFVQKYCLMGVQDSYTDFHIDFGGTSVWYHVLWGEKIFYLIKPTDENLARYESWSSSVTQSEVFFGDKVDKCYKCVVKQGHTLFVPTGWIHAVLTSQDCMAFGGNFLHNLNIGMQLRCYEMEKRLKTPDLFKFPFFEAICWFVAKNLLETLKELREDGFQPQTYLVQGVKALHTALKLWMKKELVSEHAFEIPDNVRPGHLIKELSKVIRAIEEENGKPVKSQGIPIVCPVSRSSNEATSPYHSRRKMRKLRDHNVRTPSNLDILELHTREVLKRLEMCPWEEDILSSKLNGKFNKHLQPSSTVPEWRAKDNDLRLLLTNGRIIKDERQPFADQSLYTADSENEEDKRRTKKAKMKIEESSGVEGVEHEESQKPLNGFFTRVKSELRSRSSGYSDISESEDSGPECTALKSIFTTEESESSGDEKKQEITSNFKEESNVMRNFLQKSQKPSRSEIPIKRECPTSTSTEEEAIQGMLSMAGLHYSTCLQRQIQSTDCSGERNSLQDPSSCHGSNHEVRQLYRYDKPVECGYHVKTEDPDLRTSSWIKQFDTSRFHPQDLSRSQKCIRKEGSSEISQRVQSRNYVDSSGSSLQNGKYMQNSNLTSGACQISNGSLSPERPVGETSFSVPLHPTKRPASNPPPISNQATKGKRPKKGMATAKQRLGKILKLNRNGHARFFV
# [3] = biological target: Histone lysine demethylase PHF8 (Homo sapiens, UniProt Q9UPP1); assay: Inhibition of KDM7B (unknown origin) using H3K4me3K9me2 and 2-oxoglutarate as substrate after 1 hr by matrix-assisted laser desorption ionization time of flight mass spectrometry
# In short: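 Enzyme (0.5 mg/mL) was reacted with 5 μM H3K4me3K9me2 peptide, 0.5 mM 2-oxoglutarate, 20 μM Fe(II), 20 μM ZnCl2, 0.5 mM ascorbate, 150 mM KCl, glutathione and DTT in 10 mM Tris-HCl pH 8.0 for 1 h at 37 °C. Inhibition was calculated from the remaining H3K9me2, and IC50 was taken as the concentration halving H3K9me2 removal. Values are means of two experiments.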
# HeLa = assay: Growth inhibition of human HeLa cells after 48 hrs by MTT assay; type: functional
# In short: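 Cells were seeded at 5000/well in RPMI 1640 with 10% FBS and allowed to attach overnight, then exposed for 48 h at 37 °C in 5% CO2. MTT was added for 3 h, and the dye was solubilized in HCl–2-propanol and read at 560 nm (reference 750 nm).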
# [4] = biological target: T2, Lysine-specific demethylase 2A (Homo sapiens, UniProt Q9Y2K7); assay: Inhibition of KDM2A (unknown origin)
# T2 sequence (Q9Y2K7 whole entry): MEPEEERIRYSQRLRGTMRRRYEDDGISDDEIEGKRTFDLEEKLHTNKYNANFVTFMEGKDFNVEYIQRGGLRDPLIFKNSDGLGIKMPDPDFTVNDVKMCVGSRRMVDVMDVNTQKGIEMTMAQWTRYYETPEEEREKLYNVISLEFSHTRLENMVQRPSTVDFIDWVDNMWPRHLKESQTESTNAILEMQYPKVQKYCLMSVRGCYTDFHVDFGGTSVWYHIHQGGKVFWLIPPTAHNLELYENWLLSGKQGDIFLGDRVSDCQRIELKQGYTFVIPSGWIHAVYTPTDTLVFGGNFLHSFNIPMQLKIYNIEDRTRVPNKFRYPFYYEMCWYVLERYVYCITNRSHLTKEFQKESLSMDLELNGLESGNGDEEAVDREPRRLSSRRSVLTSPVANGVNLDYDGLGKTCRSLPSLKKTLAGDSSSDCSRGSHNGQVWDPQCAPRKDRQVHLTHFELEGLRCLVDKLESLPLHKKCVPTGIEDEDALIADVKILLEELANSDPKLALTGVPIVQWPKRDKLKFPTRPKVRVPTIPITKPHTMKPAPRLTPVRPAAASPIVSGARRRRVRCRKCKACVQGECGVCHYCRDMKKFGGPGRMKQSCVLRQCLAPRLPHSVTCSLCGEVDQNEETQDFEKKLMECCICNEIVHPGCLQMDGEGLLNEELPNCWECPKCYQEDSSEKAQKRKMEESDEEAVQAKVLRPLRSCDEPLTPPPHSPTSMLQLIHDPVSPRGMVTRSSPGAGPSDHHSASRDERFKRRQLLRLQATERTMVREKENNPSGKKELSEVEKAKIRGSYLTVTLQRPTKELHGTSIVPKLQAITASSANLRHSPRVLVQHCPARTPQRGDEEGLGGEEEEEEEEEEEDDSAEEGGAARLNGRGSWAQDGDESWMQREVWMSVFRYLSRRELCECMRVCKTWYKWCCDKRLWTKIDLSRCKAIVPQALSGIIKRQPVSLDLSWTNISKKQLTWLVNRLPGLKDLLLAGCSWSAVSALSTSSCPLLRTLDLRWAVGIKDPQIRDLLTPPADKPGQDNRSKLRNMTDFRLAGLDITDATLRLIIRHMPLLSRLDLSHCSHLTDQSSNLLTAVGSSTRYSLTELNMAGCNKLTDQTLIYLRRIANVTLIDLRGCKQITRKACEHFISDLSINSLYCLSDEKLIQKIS
# Lysine-specific demethylase 5A, sequence (P29375 whole entry): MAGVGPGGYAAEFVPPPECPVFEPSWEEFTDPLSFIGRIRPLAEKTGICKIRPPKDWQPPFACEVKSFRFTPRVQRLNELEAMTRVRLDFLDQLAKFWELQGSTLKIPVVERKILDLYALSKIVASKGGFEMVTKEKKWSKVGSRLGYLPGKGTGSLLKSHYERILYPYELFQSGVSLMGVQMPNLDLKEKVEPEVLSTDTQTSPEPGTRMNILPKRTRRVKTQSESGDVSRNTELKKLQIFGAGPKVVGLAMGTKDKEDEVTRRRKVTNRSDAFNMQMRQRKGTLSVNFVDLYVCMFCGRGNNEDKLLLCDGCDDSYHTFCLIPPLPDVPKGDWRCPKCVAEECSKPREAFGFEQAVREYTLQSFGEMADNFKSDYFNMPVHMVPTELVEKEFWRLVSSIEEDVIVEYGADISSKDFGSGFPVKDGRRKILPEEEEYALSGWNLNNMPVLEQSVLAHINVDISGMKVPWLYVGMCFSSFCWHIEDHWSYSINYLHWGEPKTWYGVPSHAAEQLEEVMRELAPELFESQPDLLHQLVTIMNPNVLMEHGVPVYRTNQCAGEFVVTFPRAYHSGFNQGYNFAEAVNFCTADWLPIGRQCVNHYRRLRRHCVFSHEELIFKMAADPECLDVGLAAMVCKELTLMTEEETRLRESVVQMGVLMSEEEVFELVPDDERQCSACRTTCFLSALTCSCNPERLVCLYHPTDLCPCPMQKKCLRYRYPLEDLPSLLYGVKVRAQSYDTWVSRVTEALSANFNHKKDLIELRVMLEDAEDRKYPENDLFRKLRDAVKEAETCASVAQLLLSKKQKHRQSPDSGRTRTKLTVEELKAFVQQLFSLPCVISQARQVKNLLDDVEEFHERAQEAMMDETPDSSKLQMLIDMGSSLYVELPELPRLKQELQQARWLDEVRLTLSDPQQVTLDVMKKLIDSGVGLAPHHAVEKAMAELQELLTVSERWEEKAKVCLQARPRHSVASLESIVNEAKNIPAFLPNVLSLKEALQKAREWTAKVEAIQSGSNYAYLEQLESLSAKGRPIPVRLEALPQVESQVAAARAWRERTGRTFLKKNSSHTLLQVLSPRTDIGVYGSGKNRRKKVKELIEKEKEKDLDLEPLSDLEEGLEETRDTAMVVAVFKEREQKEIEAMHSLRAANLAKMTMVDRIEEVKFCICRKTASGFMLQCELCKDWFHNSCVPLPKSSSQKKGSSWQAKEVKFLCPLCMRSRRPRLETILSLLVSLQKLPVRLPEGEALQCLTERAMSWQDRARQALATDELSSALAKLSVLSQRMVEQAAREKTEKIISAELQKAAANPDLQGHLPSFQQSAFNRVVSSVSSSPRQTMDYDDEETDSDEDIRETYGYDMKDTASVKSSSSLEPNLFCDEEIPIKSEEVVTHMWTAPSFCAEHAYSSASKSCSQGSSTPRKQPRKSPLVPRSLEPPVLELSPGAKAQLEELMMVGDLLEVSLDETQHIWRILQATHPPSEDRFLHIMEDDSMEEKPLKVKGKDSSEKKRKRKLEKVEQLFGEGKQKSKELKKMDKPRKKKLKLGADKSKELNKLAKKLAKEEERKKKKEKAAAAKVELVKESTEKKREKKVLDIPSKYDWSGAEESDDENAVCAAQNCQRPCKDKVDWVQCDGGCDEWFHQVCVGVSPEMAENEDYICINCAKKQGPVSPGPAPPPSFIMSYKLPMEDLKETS
# Histone lysine demethylase PHF8, sequence (Q9UPP1 whole entry): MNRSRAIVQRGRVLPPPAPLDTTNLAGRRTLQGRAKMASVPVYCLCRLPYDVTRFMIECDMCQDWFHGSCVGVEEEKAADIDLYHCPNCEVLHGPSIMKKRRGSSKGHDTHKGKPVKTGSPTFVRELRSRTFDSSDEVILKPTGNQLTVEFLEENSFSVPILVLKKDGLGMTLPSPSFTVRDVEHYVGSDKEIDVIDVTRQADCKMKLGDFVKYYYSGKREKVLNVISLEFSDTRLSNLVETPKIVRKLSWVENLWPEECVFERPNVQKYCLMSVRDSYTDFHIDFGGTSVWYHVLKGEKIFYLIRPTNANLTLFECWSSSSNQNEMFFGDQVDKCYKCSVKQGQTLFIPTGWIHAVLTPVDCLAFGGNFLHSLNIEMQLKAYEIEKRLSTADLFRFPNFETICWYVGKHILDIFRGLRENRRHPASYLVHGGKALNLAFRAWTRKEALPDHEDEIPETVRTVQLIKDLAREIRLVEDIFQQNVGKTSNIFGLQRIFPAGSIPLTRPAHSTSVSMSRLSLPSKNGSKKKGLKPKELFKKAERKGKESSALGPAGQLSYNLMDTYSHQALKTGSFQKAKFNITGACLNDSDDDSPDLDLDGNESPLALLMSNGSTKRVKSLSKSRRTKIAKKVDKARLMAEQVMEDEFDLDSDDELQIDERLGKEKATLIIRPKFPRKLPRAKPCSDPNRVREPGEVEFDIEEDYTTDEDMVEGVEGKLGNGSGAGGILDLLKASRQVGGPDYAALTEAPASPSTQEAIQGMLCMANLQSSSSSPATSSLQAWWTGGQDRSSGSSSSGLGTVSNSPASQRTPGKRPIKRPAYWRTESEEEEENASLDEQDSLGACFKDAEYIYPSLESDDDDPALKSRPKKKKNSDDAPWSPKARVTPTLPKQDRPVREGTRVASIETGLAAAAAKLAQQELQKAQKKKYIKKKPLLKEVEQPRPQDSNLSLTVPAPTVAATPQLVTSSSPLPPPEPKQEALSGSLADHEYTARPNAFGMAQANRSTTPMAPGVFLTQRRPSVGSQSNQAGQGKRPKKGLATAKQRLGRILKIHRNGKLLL
SMILES,IC50 [1],IC50 [2],IC50 [3],GI50 (HeLa),IC50 [4]
CN(C)CCCCCCCCC(=O)N(O)CCC(=O)O,13 µM,1.6 µM,19 µM,> 470 µM,0.2 µM
O=C(O)CCN(O)C(=O)CCCCCCCCC1CC1,55 µM,0.2 µM,1.2 µM,40 µM,6.8 µM
